The text below walks through data of ChEMBL document CHEMBL4376807, “Hydroxamic Acid Derivatives of β-Carboline/Hydroxycinnamic Acid Hybrids Inducing Apoptosis and Autophagy through the PI3K/Akt/mTOR Pathways” (J Nat Prod, 2019).

Activity calls are given as the source filed them. The calls are words filed in the database; no cut-off is given here.

The target of data set [1] is Histone deacetylase 1 (Homo sapiens, UniProt Q13547). Briefly: Inhibition of HDAC1 (unknown origin) using Boc-Lys (Ac)-AMC as substrate incubated for 60 mins by fluorimetric assay.
Chain of Histone deacetylase 1 (Q13547 whole entry): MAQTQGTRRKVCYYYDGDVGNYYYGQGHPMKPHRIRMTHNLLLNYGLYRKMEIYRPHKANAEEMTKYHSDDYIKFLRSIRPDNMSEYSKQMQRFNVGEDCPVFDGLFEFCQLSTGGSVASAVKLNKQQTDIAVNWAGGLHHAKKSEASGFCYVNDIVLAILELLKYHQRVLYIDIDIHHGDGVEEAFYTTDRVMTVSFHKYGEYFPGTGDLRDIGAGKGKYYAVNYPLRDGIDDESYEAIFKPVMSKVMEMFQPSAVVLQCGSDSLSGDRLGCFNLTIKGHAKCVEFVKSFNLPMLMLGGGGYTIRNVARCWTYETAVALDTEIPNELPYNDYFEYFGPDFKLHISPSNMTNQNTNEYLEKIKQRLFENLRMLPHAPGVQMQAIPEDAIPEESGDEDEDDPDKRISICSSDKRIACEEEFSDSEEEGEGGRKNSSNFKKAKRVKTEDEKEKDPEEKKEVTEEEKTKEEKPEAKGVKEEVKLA
Data set [2] has as its target T1, Protein deacetylase HDAC6 (Homo sapiens, UniProt Q9UBN7).
T1 sequence (Q9UBN7 whole entry): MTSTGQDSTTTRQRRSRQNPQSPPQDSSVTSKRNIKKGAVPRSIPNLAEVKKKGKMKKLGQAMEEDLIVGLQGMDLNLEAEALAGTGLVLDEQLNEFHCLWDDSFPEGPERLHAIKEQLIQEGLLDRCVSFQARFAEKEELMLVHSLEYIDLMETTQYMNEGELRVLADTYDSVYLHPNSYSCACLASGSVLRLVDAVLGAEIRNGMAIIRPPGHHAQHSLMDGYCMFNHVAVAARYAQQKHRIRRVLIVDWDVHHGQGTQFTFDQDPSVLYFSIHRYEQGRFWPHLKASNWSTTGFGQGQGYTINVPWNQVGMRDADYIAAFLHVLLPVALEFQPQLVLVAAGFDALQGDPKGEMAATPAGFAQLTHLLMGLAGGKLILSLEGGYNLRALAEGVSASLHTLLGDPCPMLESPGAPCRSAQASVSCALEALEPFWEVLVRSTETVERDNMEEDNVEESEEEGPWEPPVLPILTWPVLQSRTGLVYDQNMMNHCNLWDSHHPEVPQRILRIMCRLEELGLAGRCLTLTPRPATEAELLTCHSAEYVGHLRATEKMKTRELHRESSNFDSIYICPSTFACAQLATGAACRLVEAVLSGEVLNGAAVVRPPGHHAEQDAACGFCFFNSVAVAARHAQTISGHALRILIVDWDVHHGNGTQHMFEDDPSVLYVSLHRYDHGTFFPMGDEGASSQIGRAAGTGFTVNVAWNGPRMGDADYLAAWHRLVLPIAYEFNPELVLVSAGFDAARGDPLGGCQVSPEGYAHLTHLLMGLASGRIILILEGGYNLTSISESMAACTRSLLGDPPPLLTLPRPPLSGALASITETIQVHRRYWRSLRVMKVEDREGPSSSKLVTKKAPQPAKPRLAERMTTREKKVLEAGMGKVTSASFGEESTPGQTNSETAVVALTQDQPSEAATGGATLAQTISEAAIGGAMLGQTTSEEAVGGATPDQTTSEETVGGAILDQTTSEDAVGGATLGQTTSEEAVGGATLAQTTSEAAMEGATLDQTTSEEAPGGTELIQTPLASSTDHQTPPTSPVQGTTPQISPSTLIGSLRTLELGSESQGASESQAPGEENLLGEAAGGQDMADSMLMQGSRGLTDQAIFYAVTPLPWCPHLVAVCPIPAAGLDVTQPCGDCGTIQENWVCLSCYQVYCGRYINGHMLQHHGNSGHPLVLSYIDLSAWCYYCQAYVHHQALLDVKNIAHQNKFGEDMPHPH
Briefly: Inhibition of human HDAC6 using Boc-Lys (Ac)-AMC as substrate incubated for 60 mins by fluorimetric assay.

Data set [3] deals with T2, Histone deacetylase 8 (Homo sapiens, UniProt Q9BY41).
T2 sequence (Q9BY41 whole entry): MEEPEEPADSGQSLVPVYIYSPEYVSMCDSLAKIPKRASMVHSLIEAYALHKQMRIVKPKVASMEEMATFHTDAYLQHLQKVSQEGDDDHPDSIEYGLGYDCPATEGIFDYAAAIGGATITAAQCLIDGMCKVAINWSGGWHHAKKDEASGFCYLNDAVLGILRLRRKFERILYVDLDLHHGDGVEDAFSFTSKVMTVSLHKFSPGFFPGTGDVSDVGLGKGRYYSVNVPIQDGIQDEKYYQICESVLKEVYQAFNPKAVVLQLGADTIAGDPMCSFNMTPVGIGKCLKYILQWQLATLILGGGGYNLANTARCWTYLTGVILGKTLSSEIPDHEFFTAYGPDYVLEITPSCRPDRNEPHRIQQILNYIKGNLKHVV
The data set is described as follows: Inhibition of human HDAC8 using Boc-Lys (Ac)-AMC as substrate incubated for 60 mins by fluorimetric assay.

Data set [4] is filed under the species Homo sapiens. The data set is described as follows: Selectivity ratio of IC50 for HDAC1 (unknown origin) to IC50 for human HDAC6. The procedure, abridged: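 Recombinant human HDAC1, 3, 6 and 8 (fluorimetric kit) incubated with compound over a range of concentrations and Boc-Lys(Ac)-AMC substrate at 37 °C for 60 min. Reaction quenched with lysine developer; after 30 min, fluorescence read at ex 355/em 460 nm. Inhibition taken relative to control and IC50 fitted; ratios built from these IC50s.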

For data set [5], the system named is Bel-7402. The data set is described as follows: Induction of apoptosis in human Bel7402 cells assessed as annexin-V positive cells at 5 uM after 72 hrs by Annexin-V/PI staining based flow cytometry relative to control. The class given is functional. An outline of the steps: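 Bel7402 cells (10 000) cultured overnight, then exposed to compound at 1.0 or 5.0 μM, or vehicle, for 72 h. Harvested, stained with annexin-V APC and 7-AAD for 15 min. Apoptotic percentage measured by flow cytometry (APC ex 633/em 660 nm; 7-AAD ex 488/em 647 nm). Three separate assays, mean ± SD.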
In general terms: A flow cytometer gives signals particle by particle.

For data set [6], the system named is Bel-7402. The data set is described as follows: Induction of apoptosis in human Bel7402 cells assessed as increase in Bax expression after 72 hrs by Western blot analysis. The class given is functional, cell-based. The procedure, abridged: (§1)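 Subconfluent Bel7402 cells (1.5 × 10^5/mL) exposed to vehicle or compound for 72 h, then lysed. Lysates (0.05 mg/lane) run on 12% SDS-PAGE, transferred to nitrocellulose, blocked in 5% nonfat milk. Probed for Bax, Bcl-2, cleaved caspase-3 and cleaved PARP, with HRP secondary and chemiluminescence. Levels normalized to β-actin; three separate assays, mean ± SD.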
(Immunoblotting shows a protein as a band on a membrane.)

Data set [7] concerns Bel-7402. The data set is described as follows: Induction of apoptosis in human Bel7402 cells assessed as increase in cleaved PARP level at 1 uM after 72 hrs by Western blot analysis. The data set is classed as functional, cell-based. An outline of the steps: as §1
In data set [8] the test system is Bel-7402. The data set is described as follows: Induction of autophagy in human Bel7402 cells assessed as upregulation of Beclin1 level at 1 to 5 uM after 24 to 72 hrs by Western blot analysis. The class given is functional, cell-based. The procedure, abridged:
(§2)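 Bel7402 cells (1.5 × 10^5/mL) exposed to compound at indicated doses, or vehicle, for 24 or 72 h. Lysates (0.05 mg/lane) separated on 12% SDS-PAGE, blotted to nitrocellulose, blocked in 5% milk. Probed with anti-LC3, anti-p62 and anti-beclin-1, HRP secondary, chemiluminescent detection. Levels quantified relative to β-actin; three separate assays, mean ± SD.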

The subject of data set [9] is Bel-7402. The data set is described as follows: Induction of autophagy in human Bel7402 cells assessed as downregulation of LC3-I level at 1 to 5 uM after 24 to 72 hrs by Western blot analysis. The class given is functional, cell-based. The procedure, abridged: as §2
Data set [10] deals with Bel-7402. Briefly: Effect on mTOR expression in human Bel7402 cells at 1 to 2.5 uM after 24 to 72 hrs by Western blot analysis. The data set is classed as ADME, cell-based. The following applies: bel-7402, 2.5 µM. The procedure, abridged:
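Bel7402 cells (1.5 × 10^5/mL) exposed to compound at 1.0 and 2.5 μM for 24 or 72 h. Lysates (0.05 mg/lane) separated on 12% SDS-PAGE and blotted to nitrocellulose. Probed for total Akt, phospho-Akt (Ser473), total mTOR and phospho-mTOR, HRP secondary, chemiluminescent detection. Quantified from three separate assays, mean ± SD.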

By IC50 is commonly meant the concentration that gives 50% inhibition. Low readings indicate higher potency, high ones lower potency.

On to `COc1ccc(-c2nc(NCCCOc3ccc(/C=C/C(=O)NO)cc3OC)cc3c2[nH]c2ccccc23)cc1`, for which the IC50 in data set [1] is 27 nM; in [2], 13 nM; in data set [3], above 1000 nM. In addition, in [4], the Ratio IC50 is 2. Moreover, the Activity in data set [5] was 73.8%; in [6], “Dose-dependent effect”; in data set [10], “Non-Toxic”. Besides, the result in data set [7], in data set [8] and in data set [9] was Active.
